According to ChEMBL document CHEMBL1255409, “In vitro activity of ceftaroline against 623 diverse strains of anaerobic bacteria” (2010):
Values after ≈ are worked out from the molar mass of the structure shown.

Assays:
Prevotella denticola = experiment: Antimicrobial activity against Prevotella denticola under anaerobic conditions after 44 hrs by CLSI-M11-47 protocol based agar dilution method; format: functional
In short: (§1)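 Clinical isolates were stored at −70°C in 20% skim milk and identified phenotypically or by partial 16S rRNA sequencing. Each strain was subcultured twice from frozen stock. Cell paste from 48-h cultures was suspended in brucella broth to a 0.5 McFarland standard. About 10^5 CFU per spot were applied by Steers replicator to agar dilution plates prepared on the day of testing. Plates were incubated 44 h at 37°C in an anaerobic chamber. MIC was taken as the lowest concentration giving complete inhibition or marked reduction of growth versus the drug-free control.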

Lacticaseibacillus casei = experiment: Antimicrobial activity against Lactobacillus casei under anaerobic conditions after 44 hrs by CLSI-M11-47 protocol based agar dilution method; format: functional; in short: as §1
Actinomyces turicensis = experiment: Antimicrobial activity against Actinomyces turicensis under anaerobic conditions after 44 hrs by CLSI-M11-47 protocol based agar dilution method; format: functional; conditions: Schaalia turicensis
In short: (§2)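 Reference agar dilution per CLSI M11-A7 with plates made on test day. Clinical isolates were stored at −70°C in 20% skim milk, subcultured twice, and 48-h cell paste was suspended in brucella broth to 0.5 McFarland. About 10^5 CFU/spot was applied with a Steers replicator. Plates were incubated 44 h at 37°C anaerobically. MIC was the lowest concentration giving complete inhibition or marked growth reduction versus the drug-free control.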

Prevotella tannerae = experiment: Antimicrobial activity against Prevotella tannerae under anaerobic conditions after 44 hrs by CLSI-M11-47 protocol based agar dilution method; format: functional; conditions: Alloprevotella tannerae; in short: as §1
Eubacterium limosum = experiment: Antimicrobial activity against Eubacterium limosum under anaerobic conditions after 44 hrs by CLSI-M11-47 protocol based agar dilution method; format: functional; in short: as §2
Gemella morbillorum = experiment: Antimicrobial activity against Gemella morbillorum under anaerobic conditions after 44 hrs by CLSI-M11-47 protocol based agar dilution method; format: functional; in short: as §1
Parvimonas micra = experiment: Antimicrobial activity against Parvimonas micra under anaerobic conditions after 44 hrs by CLSI-M11-47 protocol based agar dilution method; format: functional; in short: as §1
[1] = tested on: Peptostreptococcus anaerobius; experiment: Antimicrobial activity against Peptostreptococcus anaerobius under anaerobic conditions after 44 hrs by CLSI-M11-47 protocol based agar dilution method; format: functional; in short: as §1
[2] = tested on: Porphyromonas asaccharolytica; experiment: Antimicrobial activity against Porphyromonas asaccharolyticus under anaerobic conditions after 44 hrs by CLSI-M11-47 protocol based agar dilution method; format: functional; in short: as §1
Prevotella corporis = experiment: Antimicrobial activity against Prevotella corporis under anaerobic conditions after 44 hrs by CLSI-M11-47 protocol based agar dilution method; format: functional; in short: as §1
Bacteroides fragilis [3] = experiment: Antimicrobial activity against Bacteroides fragilis spp. under anaerobic conditions after 44 hrs by CLSI-M11-47 protocol based agar dilution method; format: functional; in short: as §2
[4] = tested on: Enterocloster clostridioformis; experiment: Antimicrobial activity against Clostridium clostridioforme under anaerobic conditions after 44 hrs by CLSI-M11-47 protocol based agar dilution method; format: functional; in short: as §2
[5] = tested on: Bacteroides thetaiotaomicron; experiment: Antimicrobial activity against Bacteroides thetaiotaomicron under anaerobic conditions after 44 hrs by CLSI-M11-47 protocol based agar dilution method; format: functional; in short: as §2
Slackia exigua = experiment: Antimicrobial activity against Slackia exigua under anaerobic conditions after 44 hrs by CLSI-M11-47 protocol based agar dilution method; format: functional; in short: as §1
[6] = tested on: Fusobacterium necrophorum; experiment: Antimicrobial activity against Fusobacterium necrophorum under anaerobic conditions after 44 hrs by CLSI-M11-47 protocol based agar dilution method; format: functional; in short: as §2
Bacteroides fragilis [7] = experiment: Antimicrobial activity against Bacteroides fragilis under anaerobic conditions after 44 hrs by CLSI-M11-47 protocol based agar dilution method; format: functional; in short: as §2
[8] = tested on: Parabacteroides distasonis; experiment: Antimicrobial activity against Bacteroides distasonis under anaerobic conditions after 44 hrs by CLSI-M11-47 protocol based agar dilution method; format: functional; in short: as §2
Hoylesella loescheii = experiment: Antimicrobial activity against Prevotella loescheii under anaerobic conditions after 44 hrs by CLSI-M11-47 protocol based agar dilution method; format: functional; in short: as §1
Cutibacterium acnes = experiment: Antimicrobial activity against Propionibacterium acnes under anaerobic conditions after 44 hrs by CLSI-M11-47 protocol based agar dilution method; format: functional; in short: as §1
Actinomyces israelii = experiment: Antimicrobial activity against Actinomyces israelii under anaerobic conditions after 44 hrs by CLSI-M11-47 protocol based agar dilution method; format: functional; in short: as §2
Anaerococcus vaginalis = experiment: Antimicrobial activity against Anaerococcus vaginalis under anaerobic conditions after 44 hrs by CLSI-M11-47 protocol based agar dilution method; format: functional; in short: as §2
[9] = tested on: Actinomyces neuii subsp. anitratus; experiment: Antimicrobial activity against Actinomyces neuii subsp. anitratus under anaerobic conditions after 44 hrs by CLSI-M11-47 protocol based agar dilution method; format: functional, Winkia neuii subsp. anitrata; conditions: Winkia neuii; in short: as §2
Veillonella = experiment: Antimicrobial activity against Veillonella spp. under anaerobic conditions after 44 hrs by CLSI-M11-47 protocol based agar dilution method; format: functional; in short: as §1
Porphyromonas somerae = experiment: Antimicrobial activity against Porphyromonas somerae under anaerobic conditions after 44 hrs by CLSI-M11-47 protocol based agar dilution method; format: functional; in short: as §1
Anaerococcus octavius = experiment: Antimicrobial activity against Anaerococcus octavius under anaerobic conditions after 44 hrs by CLSI-M11-47 protocol based agar dilution method; format: functional; in short: as §2
Mogibacterium timidum = experiment: Antimicrobial activity against Mogibacterium timidum under anaerobic conditions after 44 hrs by CLSI-M11-47 protocol based agar dilution method; format: functional; in short: as §1
[Clostridium] innocuum = Antimicrobial activity against Clostridium […] under anaerobic conditions after 44 hrs by CLSI-M11-47 protocol based agar dilution method; format: functional; in short: as §2
Propionibacterium avidum = experiment: Antimicrobial activity against Propionibacterium avidum under anaerobic conditions after 44 hrs by CLSI-M11-47 protocol based agar dilution method; format: functional; conditions: Cutibacterium avidum; in short: as §1
Gemella sanguinis = experiment: Antimicrobial activity against Gemella sanguinis under anaerobic conditions after 44 hrs by CLSI-M11-47 protocol based agar dilution method; format: functional; in short: as §1
Bacteroides uniformis = experiment: Antimicrobial activity against Bacteroides uniformis under anaerobic conditions after 44 hrs by CLSI-M11-47 protocol based agar dilution method; format: functional; in short: as §2
Clostridium subterminale = experiment: Antimicrobial activity against Clostridium subterminale under anaerobic conditions after 44 hrs by CLSI-M11-47 protocol based agar dilution method; format: functional; in short: as §2
Clostridium hathewayi = experiment: Antimicrobial activity against Clostridium hathewayi under anaerobic conditions after 44 hrs by CLSI-M11-47 protocol based agar dilution method; format: functional; conditions: Hungatella hathewayi; in short: as §2

With `CO/N=C(\C(=O)N[C@@H]1C(=O)N2C(C(=O)O)=C(CSc3nc(=O)c(O)nn3C)CS[C@H]12)c1csc(N)n1` [CEFTRIAXONE] the MIC50 (Prevotella denticola) was 1 µg/mL (≈ 1.8 µM), the MIC90 (Prevotella denticola) was 8 µg/mL (≈ 14.4 µM) and the MIC50 (Lacticaseibacillus casei) was 32 µg/mL (≈ 57.7 µM). The MIC90 (Lacticaseibacillus casei) was 64 µg/mL (≈ 115 µM), the MIC50 (Actinomyces turicensis) was 0.125 µg/mL (≈ 0.225 µM) and the MIC90 (Actinomyces turicensis) was 0.5 µg/mL (≈ 0.902 µM). The MIC50 (Prevotella tannerae) was 1 µg/mL (≈ 1.8 µM), the MIC90 (Prevotella tannerae) was 8 µg/mL (≈ 14.4 µM) and the MIC50 (Eubacterium limosum) was 0.5 µg/mL (≈ 0.902 µM). The MIC90 (Eubacterium limosum) was 2 µg/mL (≈ 3.61 µM), the MIC50 (Gemella morbillorum) was 0.25 µg/mL (≈ 0.451 µM) and the MIC90 (Gemella morbillorum) was 16 µg/mL (≈ 28.9 µM). For the same compound, the MIC50 (Parvimonas micra) was 0.5 µg/mL (≈ 0.902 µM), the MIC90 (Parvimonas micra) was 1 µg/mL (≈ 1.8 µM) and the MIC50 [1] was 2 µg/mL (≈ 3.61 µM). It also gave an MIC90 [1] of 8 µg/mL (≈ 14.4 µM), an MIC50 [2] of 0.06 µg/mL (≈ 0.108 µM) and an MIC90 [2] of 0.06 µg/mL (≈ 0.108 µM). For the same compound, the MIC50 (Prevotella corporis) was 1 µg/mL (≈ 1.8 µM), the MIC90 (Prevotella corporis) was 8 µg/mL (≈ 14.4 µM) and the MIC50 (Bacteroides fragilis [3]) was > 64 µg/mL. For the same compound, the MIC90 (Bacteroides fragilis [3]) was > 64 µg/mL, the MIC50 [4] was 4 µg/mL (≈ 7.21 µM) and the MIC90 [4] was 32 µg/mL (≈ 57.7 µM). For the same compound, the MIC50 [5] was > 64 µg/mL, the MIC90 [5] was > 64 µg/mL and the MIC50 (Slackia exigua) was 0.5 µg/mL (≈ 0.902 µM). It also gave an MIC90 (Slackia exigua) of 2 µg/mL (≈ 3.61 µM), an MIC50 [6] of 0.015 µg/mL (≈ 0.027 µM) and an MIC90 [6] of 0.03 µg/mL (≈ 0.0541 µM). The MIC50 (Bacteroides fragilis [7]) was 32 µg/mL (≈ 57.7 µM), the MIC90 (Bacteroides fragilis [7]) was 64 µg/mL (≈ 115 µM) and the MIC50 [8] was > 64 µg/mL. For the same compound, the MIC90 [8] was > 64 µg/mL, the MIC50 (Hoylesella loescheii) was 1 µg/mL (≈ 1.8 µM) and the MIC90 (Hoylesella loescheii) was 8 µg/mL (≈ 14.4 µM). The MIC50 (Cutibacterium acnes) was 0.015 µg/mL (≈ 0.027 µM), the MIC90 (Cutibacterium acnes) was 0.06 µg/mL (≈ 0.108 µM) and the MIC50 (Actinomyces israelii) was 0.125 µg/mL (≈ 0.225 µM). It also gave an MIC90 (Actinomyces israelii) of 0.5 µg/mL (≈ 0.902 µM), an MIC50 (Anaerococcus vaginalis) of 0.25 µg/mL (≈ 0.451 µM) and an MIC90 (Anaerococcus vaginalis) of 16 µg/mL (≈ 28.9 µM). It also gave an MIC50 [9] of 0.125 µg/mL (≈ 0.225 µM), an MIC90 [9] of 0.5 µg/mL (≈ 0.902 µM) and an MIC50 (Veillonella) of 4 µg/mL (≈ 7.21 µM). The MIC90 (Veillonella) was 8 µg/mL (≈ 14.4 µM), the MIC50 (Porphyromonas somerae) was 0.015 µg/mL (≈ 0.027 µM) and the MIC90 (Porphyromonas somerae) was 64 µg/mL (≈ 115 µM). For the same compound, the MIC50 (Anaerococcus octavius) was 0.25 µg/mL (≈ 0.451 µM), the MIC90 (Anaerococcus octavius) was 16 µg/mL (≈ 28.9 µM) and the MIC50 (Mogibacterium timidum) was 0.5 µg/mL (≈ 0.902 µM). The MIC90 (Mogibacterium timidum) was 2 µg/mL (≈ 3.61 µM), the MIC50 ([Clostridium] innocuum) was 8 µg/mL (≈ 14.4 µM) and the MIC90 ([Clostridium] innocuum) was 16 µg/mL (≈ 28.9 µM). It also gave an MIC50 (Propionibacterium avidum) of 0.25 µg/mL (≈ 0.451 µM), an MIC90 (Propionibacterium avidum) of 0.5 µg/mL (≈ 0.902 µM) and an MIC50 (Gemella sanguinis) of 0.25 µg/mL (≈ 0.451 µM). The MIC90 (Gemella sanguinis) was 16 µg/mL (≈ 28.9 µM), the MIC50 (Bacteroides uniformis) was > 64 µg/mL and the MIC90 (Bacteroides uniformis) was > 64 µg/mL. For the same compound, the MIC50 (Clostridium subterminale) was 2 µg/mL (≈ 3.61 µM), the MIC90 (Clostridium subterminale) was 64 µg/mL (≈ 115 µM) and the MIC50 (Clostridium hathewayi) was 4 µg/mL (≈ 7.21 µM). For the same compound, the MIC90 (Clostridium hathewayi) was 32 µg/mL (≈ 57.7 µM).
